Data as given in ChEMBL document CHEMBL1125592, “Calcium channel blocking and positive inotropic activities of ethyl 5-cyano-1,4-dihydro-6-methyl-2-[(phenylsulfonyl)methyl]-4-aryl-3- pyridine-carboxylate and analogues. Synthesis and structure-activity relationships” (J Med Chem, 1991).
Calls of active or inactive are those of the source. No cut-off for these calls is given here.

Tests used:
Rattus norvegicus [1] = species: Rattus norvegicus; experiment: Cardiovascular activity in isolated rat heart, concentration producing 25% increase in CF (cardiac flow).; type: functional
How it was run: (§1)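 Isolated Langendorff-perfused rat heart. Coronary flow (CF), LV +dP/dtmax and heart rate recorded during exposure to test agent. Value is the concentration giving a 25% rise in CF or in LV +dP/dtmax, mean ± SE. At least two hearts per compound.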

[2] = molecular target: Voltage-gated L-type calcium channel (Rattus norvegicus, UniProt P22002+Q02485+P27732); experiment: Affinity to bind dihydropyridine receptor (DHP receptor) by inhibiting the radioligand [3H]nitrendipine; type: protein assay
How it was run: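 [3H]nitrendipine displacement, rat brain cortical membranes. Each compound first screened at 1000 nM; if inhibition exceeded 40%, a four- to seven-point curve with unlabeled compound was run. IC50 generally mean of two experiments, each in triplicate. ">1000 nM" means under 40% inhibition of control binding at 1000 nM.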

Rattus norvegicus [3] = species: Rattus norvegicus; experiment: Compound was tested for the cardiovascular activity in isolated rat heart. Value represents the concentration producing 25% increase in LV + dP/dtmax; NA indicates not active; type: functional; how it was run: as §1
Rattus norvegicus [4] = species: Rattus norvegicus; experiment: Compound was tested for the cardiovascular activity in isolated rat heart. Value represents the concentration producing 25% increase in CF (cardiac flow); NA indicates not active; type: functional; how it was run: as §1
Rattus norvegicus [5] = species: Rattus norvegicus; experiment: Cardiovascular activity in isolated rat heart, concentration producing 25% increase in LV + dP/dtmax.; type: functional; how it was run: as §1
Oryctolagus cuniculus [6] = species: Oryctolagus cuniculus; experiment: Vasorelaxant effect at a concentration of 10e-7 M on rabbit aortic rings previously contracted with 1.0 uM Norepinephrine.; type: functional, Aorta; parameters: unit not given here
How it was run: (§2)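 Rabbit aortic rings precontracted with 50 mM KCl or 1.0 μM norepinephrine, then exposed to increasing concentrations of test agent. Relaxation recorded at each concentration.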

Oryctolagus cuniculus [7] = species: Oryctolagus cuniculus; experiment: Vasorelaxant effect at a concentration of 10e-6 M on rabbit aortic rings previously contracted with 50 mM KCl.; type: functional, Aorta; parameters: unit not given here; how it was run: as §2
Oryctolagus cuniculus [8] = species: Oryctolagus cuniculus; experiment: Vasorelaxant effect at a concentration of 10e-7 M on rabbit aortic rings previously contracted with 50 mM KCl.; type: functional, Aorta; parameters: unit not given here; how it was run: as §2
Oryctolagus cuniculus [9] = species: Oryctolagus cuniculus; experiment: Vasorelaxant effect at a concentration of 10e-5 M on rabbit aortic rings previously contracted with 1.0 uM Norepinephrine.; type: functional, Aorta; parameters: unit not given here; how it was run: as §2
Oryctolagus cuniculus [10] = species: Oryctolagus cuniculus; experiment: Vasorelaxant effect at a concentration of 10e-4 M on rabbit aortic rings previously contracted with 1.0 uM Norepinephrine.; type: functional, Aorta; parameters: unit not given here; how it was run: as §2
Oryctolagus cuniculus [11] = species: Oryctolagus cuniculus; experiment: Vasorelaxant effect at a concentration of 10e-5 M on rabbit aortic rings previously contracted with 50 mM KCl.; type: functional, Aorta; parameters: unit not given here; how it was run: as §2
Oryctolagus cuniculus [12] = species: Oryctolagus cuniculus; experiment: Vasorelaxant effect at a concentration of 10e-6 M on rabbit aortic rings previously contracted with 1.0 uM Norepinephrine.; type: functional, Aorta; parameters: unit not given here; how it was run: as §2
Oryctolagus cuniculus [13] = species: Oryctolagus cuniculus; experiment: Vasorelaxant effect at a concentration of 10e-4 M on rabbit aortic rings previously contracted with 50 mM KCl.; type: functional, Aorta; parameters: unit not given here; how it was run: as §2
Oryctolagus cuniculus [14] = species: Oryctolagus cuniculus; experiment: Vasorelaxant effect at a concentration of 10e-8 M on rabbit aortic rings previously contracted with 1.0 uM Norepinephrine.; type: functional; settings: Aorta; how it was run: as §2
Oryctolagus cuniculus [15] = species: Oryctolagus cuniculus; experiment: Vasorelaxant effect at a concentration of 10e-9 M on rabbit aortic rings previously contracted with 50 mM KCl.; type: functional; settings: Aorta; how it was run: as §2
Oryctolagus cuniculus [16] = species: Oryctolagus cuniculus; experiment: Vasorelaxant effect at a concentration of 10e-8 M on rabbit aortic rings previously contracted with 50 mM KCl.; type: functional; settings: Aorta; how it was run: as §2
Oryctolagus cuniculus [17] = species: Oryctolagus cuniculus; experiment: Vasorelaxant effect at a concentration of 10e-9 M on rabbit aortic rings previously contracted with 1.0 uM Norepinephrine.; type: functional; settings: Aorta; how it was run: as §2

Compound	EC25 (Rattus norvegicus [1])	IC50 [2]	EC25 (Rattus norvegicus [5])	other results
CCO/C(O)=C1\C(CS(=O)(=O)c2ccc(Cl)cc2)=NC(C)=C(C#N)C1c1ccccc1C(F)(F)F (stereo not drawn)	0.55 µM	0.091 µM	–	EC25 (Rattus norvegicus [3]): inactive
CC1=C(C#N)C(c2ccccc2C(F)(F)F)/C(=C(\O)OCCN2CCCCC2)C(C[S+]([O-])c2ccccc2)=N1 (stereo not drawn)	–	> 1 µM	–	EC25 (Rattus norvegicus [4]): inactive; EC25 (Rattus norvegicus [3]): inactive
CCO/C(O)=C1\C(C[S+]([O-])c2ccncc2)=NC(C)=C(C#N)C1c1ccccn1 (stereo not drawn)	–	> 1 µM	–	EC25 (Rattus norvegicus [4]): inactive; EC25 (Rattus norvegicus [3]): inactive
CCOC(=O)C1=C(C[S+]([O-])c2ccccc2)NC(C)=C(C#N)C1c1cccc([N+](=O)[O-])c1 (stereo in doubt; 32b)	–	–	–	EC25 (Rattus norvegicus [4]): inactive
CCO/C(O)=C1\C(CS(=O)(=O)c2ccccc2Cl)=NC(C)=C(C#N)C1c1ccccc1C(F)(F)F (stereo not drawn)	0.35 µM	> 0.5 µM	0.36 µM	–
CCO/C(O)=C1\C(CS(=O)(=O)c2ccccc2)=NC(C)=C(C#N)C1c1ccccc1 (stereo not drawn)	–	0.48 µM	0.96 µM	Vasorelaxant effect (Oryctolagus cuniculus [6]): 0; Vasorelaxant effect (Oryctolagus cuniculus [7]): 1; Vasorelaxant effect (Oryctolagus cuniculus [8]): 4; Vasorelaxant effect (Oryctolagus cuniculus [9]): 0; Vasorelaxant effect (Oryctolagus cuniculus [10]): 6; EC25 (Rattus norvegicus [4]): inactive; Vasorelaxant effect (Oryctolagus cuniculus [11]): 26; Vasorelaxant effect (Oryctolagus cuniculus [12]): 1; Vasorelaxant effect (Oryctolagus cuniculus [13]): 54
CC1=C(C#N)C(c2ccccc2C(F)(F)F)/C(=C(\O)OCCN(C)Cc2ccccc2)C(C[S+]([O-])c2ccccc2)=N1 (stereo not drawn)	0.42 µM	> 1 µM	0.12 µM	–
CCO/C(O)=C1\C(CS(=O)(=O)c2ccccc2)=NC(C)=C(C#N)C1c1cccc([N+](=O)[O-])c1 (stereo not drawn)	0.51 µM	0.3 µM	0.52 µM	–
CCO/C(O)=C1\C(CS(=O)(=O)c2ccccc2C)=NC(C)=C(C#N)C1c1ccccc1C(F)(F)F (stereo not drawn)	0.47 µM	> 1 µM	0.32 µM	–
NITROPRUSSIDE	–	–	–	Vasorelaxant effect (Oryctolagus cuniculus [14]): 0.7; Vasorelaxant effect (Oryctolagus cuniculus [6]; Aorta): 7; Vasorelaxant effect (Oryctolagus cuniculus [15]): -5.9; Vasorelaxant effect (Oryctolagus cuniculus [7]; Aorta): 22; Vasorelaxant effect (Oryctolagus cuniculus [8]; Aorta): 5.6; Vasorelaxant effect (Oryctolagus cuniculus [16]): -4.8; Vasorelaxant effect (Oryctolagus cuniculus [9]; Aorta): 39.8; Vasorelaxant effect (Oryctolagus cuniculus [10]; Aorta): 55.8; Vasorelaxant effect (Oryctolagus cuniculus [17]): -0.003; Vasorelaxant effect (Oryctolagus cuniculus [11]; Aorta): 40.4; Vasorelaxant effect (Oryctolagus cuniculus [12]; Aorta): 22.8; Vasorelaxant effect (Oryctolagus cuniculus [13]; Aorta): 52.1
CC1=C(C#N)C(c2ccccc2C(F)(F)F)/C(=C(\O)OC(C)C)C(CS(=O)(=O)c2ccccc2)=N1 (stereo not drawn)	<0.1 µM	0.39 µM	inactive	–
CCO/C(O)=C1\C(CS(=O)(=O)c2ccccc2)=NC(C)=C(C#N)C1c1ccccc1C(F)(F)F (stereo not drawn)	0.07 µM	0.12 µM	0.11 µM	Vasorelaxant effect (Oryctolagus cuniculus [6]): 5; Vasorelaxant effect (Oryctolagus cuniculus [7]): 24; Vasorelaxant effect (Oryctolagus cuniculus [8]): 4; Vasorelaxant effect (Oryctolagus cuniculus [9]): 13; Vasorelaxant effect (Oryctolagus cuniculus [10]): 23; Vasorelaxant effect (Oryctolagus cuniculus [11]): 67; Vasorelaxant effect (Oryctolagus cuniculus [12]): 7; Vasorelaxant effect (Oryctolagus cuniculus [13]): 80
CCO/C(O)=C1\C(CS(=O)(=O)c2ccc(OC)cc2)=NC(C)=C(C#N)C1c1ccccc1C(F)(F)F (stereo not drawn)	0.3 µM	0.109 µM	inactive	–
CCOC(=O)C1=C(C[S+]([O-])c2ccccc2)NC(C)=C(C#N)C1c1ccccc1C(F)(F)F (stereo in doubt; 29a)	–	–	–	EC25 (Rattus norvegicus [4]): inactive
CCO/C(O)=C1\C(CS(=O)(=O)c2ccc(N)cc2)=NC(C)=C(C#N)C1c1ccccc1C(F)(F)F (stereo not drawn)	0.94 µM	1 µM	0.84 µM	Vasorelaxant effect (Oryctolagus cuniculus [6]): 2; Vasorelaxant effect (Oryctolagus cuniculus [7]): 5; Vasorelaxant effect (Oryctolagus cuniculus [8]): 2; Vasorelaxant effect (Oryctolagus cuniculus [9]): 2; Vasorelaxant effect (Oryctolagus cuniculus [10]): 5; Vasorelaxant effect (Oryctolagus cuniculus [11]): 38; Vasorelaxant effect (Oryctolagus cuniculus [12]): 2; Vasorelaxant effect (Oryctolagus cuniculus [13]): 69
CCOC(=O)C1=C(C[S+]([O-])c2ccccc2)NC(C)=C(C#N)C1c1cccc([N+](=O)[O-])c1 (stereo in doubt; 32a)	–	–	–	EC25 (Rattus norvegicus [4]): inactive
CCO/C(O)=C1\C(C[S+]([O-])c2ccccc2Cl)=NC(C)=C(C#N)C1c1ccccc1C(F)(F)F (stereo not drawn)	0.26 µM	> 1 µM	0.2 µM	–
CCO/C(O)=C1\C(C[S+]([O-])c2ccc(OC)cc2)=NC(C)=C(C#N)C1c1ccccc1C(F)(F)F (stereo not drawn)	0.3 µM	1.2 µM	–	EC25 (Rattus norvegicus [3]): inactive
CCO/C(O)=C1\C(CS(=O)(=O)c2ccccc2)=NC(C)=C(C#N)C1C1CCCCC1 (stereo not drawn)	0.52 µM	> 1 µM	1.09 µM	–
CCO/C(O)=C1\C(C[S+]([O-])c2ccccc2)=NC(C)=C(C#N)C1c1ccccc1Cl (stereo not drawn)	0.54 µM	> 1 µM	0.91 µM	–
C=CCO/C(O)=C1\C(CS(=O)(=O)c2ccccc2)=NC(C)=C(C#N)C1c1ccccc1C(F)(F)F (stereo not drawn)	<0.1 µM	0.58 µM	0.3 µM	–
CCO/C(O)=C1\C(CSc2ccc(NC(C)=O)cc2)=NC(C)=C(C#N)C1c1ccccc1C(F)(F)F (stereo not drawn)	0.26 µM	0.205 µM	inactive	–
CCO/C(O)=C1\C(CS(=O)(=O)c2ccccc2F)=NC(C)=C(C#N)C1c1ccccc1C(F)(F)F (stereo not drawn)	0.09 µM	> 1 µM	0.39 µM	–
CCOC(=O)C1=C(C[S+]([O-])c2ccccc2)NC(C)=C(C#N)C1c1ccccc1C(F)(F)F (stereo in doubt; 29b)	1.3 µM	2.8 µM	0.17 µM	–
CCO/C(O)=C1\C(C[S+]([O-])c2ccncc2)=NC(C)=C(C#N)C1c1ccccc1C(F)(F)F (stereo not drawn)	inactive	1.1 µM	1.2 µM	–
CC1=C(C#N)C(c2ccccc2C(F)(F)F)/C(=C(\O)OC(C)C)C(C[S+]([O-])c2ccccc2)=N1 (stereo not drawn)	0.24 µM	0.5 µM	–	EC25 (Rattus norvegicus [3]): inactive
CCO/C(O)=C1\C(CS(=O)(=O)c2ccncc2)=NC(C)=C(C#N)C1c1ccccn1 (stereo not drawn)	–	> 1 µM	–	EC25 (Rattus norvegicus [4]): inactive; EC25 (Rattus norvegicus [3]): inactive
CCO/C(O)=C1\C(C[S+]([O-])c2ccccc2C)=NC(C)=C(C#N)C1c1ccccc1C(F)(F)F (stereo not drawn)	0.8 µM	> 1 µM	0.13 µM	–
CC1=C(C#N)C(c2ccccc2C(F)(F)F)/C(=C(\O)OC(C)C)C(CSc2ccccc2)=N1 (stereo not drawn)	–	0.25 µM	–	Vasorelaxant effect (Oryctolagus cuniculus [6]): -1; Vasorelaxant effect (Oryctolagus cuniculus [7]): 2; Vasorelaxant effect (Oryctolagus cuniculus [8]): 0; Vasorelaxant effect (Oryctolagus cuniculus [9]): 8; Vasorelaxant effect (Oryctolagus cuniculus [10]): 9; Vasorelaxant effect (Oryctolagus cuniculus [11]): 30; Vasorelaxant effect (Oryctolagus cuniculus [12]): -2; Vasorelaxant effect (Oryctolagus cuniculus [13]): 74
CCO/C(O)=C1\C(C[S+]([O-])c2ccccc2F)=NC(C)=C(C#N)C1c1ccccc1C(F)(F)F (stereo not drawn)	0.36 µM	> 1 µM	0.93 µM	–
